The results in this text go back to ChEMBL document CHEMBL5674874, “BRD4 facilitates DNA damage response and represses CBX5/Heterochromatin protein 1 (HP1)” (Oncotarget, 2017).

Test [1] concerns A2780. Nature of the test: Cytotoxicity against human A2780 cells assessed as reduction in cell viability after 3 days by XTT assay. The note with it: A2780, 72 h. In kind it is functional, cell-based. A digest of the protocol:
(§1)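 Ovarian cancer lines in RPMI with 10% heat-inactivated FBS were seeded at 2,000-4000 cells/well in triplicate. Drug from DMSO stock was added 24hr later, and XTT was read 3 days after drug addition. Proliferation is relative to negative control, and IC50 was calculated from the individual XTT data points.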
(In general: Tetrazolium dyes change colour on reduction, which living cells bring about.)

Test [2] has as its system OVCAR-3. Nature of the test: Cytotoxicity against human OVCAR-3 cells assessed as reduction in cell viability after 3 days by XTT assay. In kind it is functional, cell-based. As to conditions: OVCAR-3, 72 h. A digest of the protocol: as §1
For test [3], the system named is A2780. The experiment in a line: Induction of DNA damage response in human A2780 cells assessed as CHK1 Ser345 phosphorylation at 2.5 uM in presence of 2.5 nM CHK1 inhibitor LY2606368 after 24 hrs by Western blot analysis. Type of test: functional, cell-based. Put shortly:
(§2)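 Cells were exposed to JQ1 (2.5 μM) and/or LY2606368 (2.5 nM) for 24hr. Sub-confluent cells were lysed in 1% NP40 buffer with protease and phosphatase inhibitors, and protein was measured by BCA. Total lysates were blotted for phospho-CHK1 (Ser345) and CHK1 with GAPDH as loading control, using HRP chemiluminescence detection. Blots were repeated three times.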
(Immunoblotting shows a protein as a band on a membrane.)

For test [4], the system named is OVCAR-8. Nature of the test: Induction of DNA damage response in human OVCAR-8 cells assessed as CHK1 Ser345 phosphorylation at 2.5 uM in presence of 2.5 nM CHK1 inhibitor LY2606368 after 24 hrs by Western blot analysis. In kind it is functional, cell-based. Put shortly: as §2
Test [5] concerns IGROV-1. Nature of the test: Induction of DNA damage response in human IGROV-1 cells assessed as CHK1 Ser345 phosphorylation at 2.5 uM in presence of 2.5 nM CHK1 inhibitor LY2606368 after 24 hrs by Western blot analysis. Type of test: functional, cell-based. A digest of the protocol: as §2
Test [6] concerns OVCAR-3. Nature of the test: Induction of DNA damage response in human OVCAR-3 cells assessed as CHK1 Ser345 phosphorylation at 2.5 uM in presence of 2.5 nM CHK1 inhibitor LY2606368 after 24 hrs by Western blot analysis. In kind it is functional, cell-based. A digest of the protocol:
as §2

In test [7] the test system is OVCAR-8. Nature of the test: Induction of cell cycle arrest in human OVCAR-8 cells assessed as accumulation of cells at G1 phase at 2.5 uM for 20 hrs by propidium iodide staining based flow cytometry. In kind it is functional. In general terms: In flow cytometry, cells or beads pass a laser one at a time.
Test [8] has as its system SK-OV-3. The experiment in a line: Cytotoxicity against human SK-OV-3 cells assessed as reduction in cell viability after 3 days by XTT assay. Type of test: functional, cell-based. The note with it: SK-OV-3, 72 h. A digest of the protocol:
as §1

The subject of test [9] is OVCAR-8. The experiment in a line: Cytotoxicity against human OVCAR-8 cells assessed as reduction in cell viability after 3 days by XTT assay. Type of test: functional, cell-based. As to conditions: OVCAR-8, 72 h. Put shortly: as §1
Test [10] deals with Bromodomain-containing protein 4 (Homo sapiens) (UniProt O60885). As to conditions: OVCAR-8, dose 500.0 nM, time 24.0 hrs.
Test [11] relates to OVCAR-8. Nature of the test: Effect on gamma-H2AX expression in human OVCAR-8 cells at 2.5 uM for 20 hrs by immunofluorescent staining. Type of test: functional, cell-based. A digest of the protocol: (§3)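 Cells were serum-starved for 16hr, then given JQ1 2.5 μM and/or LY2606368 10 nM for 20hr. They were fixed in 4% paraformaldehyde, permeabilized with 0.25% Triton X-100, and blocked in 10% goat serum. γ-H2AX (Ser139/Tyr142) antibody at 1:200 was applied for 2hr, then an Alexa Fluor secondary for 1hr at 4°C. Signal was read by flow cytometry.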

Test [12] has as its target Bromodomain-containing protein 4 (Homo sapiens) (UniProt O60885). The note with it: OVCAR-8, dose 500.0 nM, time 24.0 hrs. This is another data set of the same source.
The subject of test [13] is SK-OV-3. The experiment in a line: Induction of DNA damage response in human SK-OV-3 cells assessed as CHK1 Ser345 phosphorylation at 2.5 uM in presence of 2.5 nM CHK1 inhibitor LY2606368 after 24 hrs by Western blot analysis. In kind it is functional, cell-based. Put shortly:
as §2

The test system of test [14] is OVCAR-5. Nature of the test: Cytotoxicity against human OVCAR-5 cells assessed as reduction in cell viability after 3 days by XTT assay. Type of test: functional, cell-based. The note with it: OVCAR-5, 72 h. A digest of the protocol:
as §1

For test [15], the system named is OVCAR-8. The experiment in a line: Effect on gamma-H2AX phosphorylation in nucleus of human OVCAR-8 cells at 2.5 uM for 20 hrs by immunofluorescent staining. In kind it is functional, cell-based. A digest of the protocol:
as §3

Test [16] has as its system OVCAR-5. Nature of the test: Induction of DNA damage response in human OVCAR-5 cells assessed as CHK1 Ser345 phosphorylation at 2.5 uM in presence of 2.5 nM CHK1 inhibitor LY2606368 after 24 hrs by Western blot analysis. In kind it is functional, cell-based. A digest of the protocol:
as §2

In test [17] the test system is OVCAR-8. The experiment in a line: Induction of abnormal nuclear morphology in human OVCAR-8 cells assessed as loss of nuclear roundness at 10 nM in presence of siCBX5 by immunostaining. In kind it is functional, cell-based. A digest of the protocol: (§4)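 Ovcar8 cells were transfected with 20nM siRNA; for co-transfection, 10nM of each. At 24hr they were plated on coverslips, and 8hr later LY2606368 10nM was added for 24hr. Cells were fixed (4% paraformaldehyde), permeabilized (0.25% Triton X-100), blocked (10% goat serum) and stained for H3K4me3, γ-H2AX and DAPI. Sphericity is the ratio of two perpendicular nuclear diameters, over multiple fields of 10-40 cells.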

In test [18] the test system is OVCAR-5. Nature of the test: Cytotoxicity against human OVCAR-5 cells assessed as reduction in cell viability at 10 nM in presence of siCBX5 after 3 days by XTT assay. Type of test: functional, cell-based. The note with it: time 3.0 day. A digest of the protocol: (§5)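 Cells were transfected with siRNA (final 20nM, DharmaFECT1) and seeded in 3 replicates 24hr later. Drug was added 24hr after seeding. Viability was read by XTT and normalized to siNeg-transfected cells.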

The subject of test [19] is SK-OV-3. Nature of the test: Cytotoxicity against human SK-OV-3 cells assessed as reduction in cell viability at 10 nM in presence of siCBX5 after 3 days by XTT assay. Type of test: functional, cell-based. As to conditions: time 3.0 day. Put shortly:
as §5

Test [20] deals with OVCAR-8. Nature of the test: Cytotoxicity against human OVCAR-8 cells assessed as reduction in cell viability at 10 nM in presence of siCBX5 after 3 days by XTT assay. The note with it: time 3.0 day. Type of test: functional, cell-based. Put shortly: as §5
The test system of test [21] is OVCAR-3. Nature of the test: Cytotoxicity against human OVCAR-3 cells assessed as reduction in cell viability at 10 nM in presence of siCBX5 after 3 days by XTT assay. Type of test: functional, cell-based. The note with it: time 3.0 day. A digest of the protocol:
as §5

Test [22] concerns OVCAR-8. The experiment in a line: Induction of abnormal nuclear morphology in human OVCAR-8 cells at 10 nM by immunostaining. In kind it is functional, cell-based. A digest of the protocol: as §4

Active and inactive are the calls of the source. The calls are words filed in the database; no cut-off is given here.

With `Cc1sc2c(c1C)C(c1ccc(Cl)cc1)=N[C@@H](CC(=O)OC(C)(C)C)c1nnc(C)n1-2`, the IC50 in [1], in [2], in test [8], in test [9] and in test [14] was 100 nM throughout. Besides, the outcome in test [3], in test [4], in [5], in test [6], in [11] and in [13] was inactive. For the same molecule, the result in test [15] and in [16] was inactive. Moreover, in test [7], the result was Active. Also, the inhibition entry in test [10] and in test [12] was “Active” each time.
`COc1cccc(OCCCN)c1-c1cc(Nc2cnc(C#N)cn2)n[nH]1` [PREXASERTIB]: the IC50 (commonly the midpoint of a concentration-inhibition curve) in test [1] is 40 nM; in [2] it was 12 nM; in test [8], 10 nM; in test [9] it was 10 nM; in [14], 3 nM. Besides, the IC25 – broadly, the point of the concentration-response curve where the effect stands at 25% – worked out at 10 nM in test [1] (time 3 day); 6 nM in test [2] (time 3 day); 4 nM in test [8] (time 3 day); 5 nM in [9] (time 3 day); 1.5 nM in test [14] (time 3 day). Further, the outcome in test [17], in test [18], in test [19], in test [20] and in [21] was inactive. Besides, in test [22], the outcome was Active.
